According to ChEMBL document CHEMBL3286182, “4-aminoquinolone piperidine amides: noncovalent inhibitors of DprE1 with long residence time and potent antimycobacterial activity” (J Med Chem, 2014):
In brackets after ≈: the same amount, converted by molar mass. Activity calls are given as the source filed them. No cut-off for these calls is given here.

Experiments:
[1] = test system: Mycobacterium tuberculosis; test: Antimycobacterial activity against Mycobacterium tuberculosis H37Rv after 5 days by standard microdilution method; format: functional; details: 120 h
[2] = Cytotoxicity against human A549 cells after 72 hrs by resazurin based fluorescence assay; format: cell-based; details: read-out: MIC
In short: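 Cytotoxicity read as MMIC, the MIC on the A549 cell line.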

[3] = Solubility of the compound in 0.1 M phosphate buffer at pH 7.4 after 24 hrs by UV and MS analysis; format: physicochemical
[4] = Octanol-water partition coefficient, log D of the compound by shake-flask method; format: physicochemical
[5] = Fraction unbound in human plasma at 20 uM after 18 hrs by equilibrium dialysis method; format: ADME, cell-free
[6] = Intrinsic clearance in human liver microsomes at 1 uM up to 30 mins by LC-MS/MS analysis; format: ADME; details: read-out: CLH
[7] = Intrinsic clearance in rat cryopreserved hepatocytes assessed per 10^6 cells at 1 uM up to 120 mins by LC-MS/MS analysis; format: ADME, cell-based, Hepatocyte; details: read-out: CLH
[8] = Permeability of the compound from apical to basolateral side in human Caco2 cells; format: ADME, cell-based; details: Caco-2, read-out: permeability
[9] = Permeability of the compound from basolateral to apical side in human Caco2 cells; format: ADME, cell-based; details: Caco-2, read-out: permeability
[10] = biological target: Voltage-gated inwardly rectifying potassium channel KCNH2 (Homo sapiens, UniProt Q12809); test: Inhibition of human ERG by medium-throughput electrophysiology
Cytochrome P450 3A4 = Cytochrome P450 3A4 (Homo sapiens, UniProt P08684); test: Inhibition of CYP3A4 (unknown origin); format: ADME
In short: (§1)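 CYP inhibition IC50 measured on isoforms CYP3A4, CYP2D6, CYP2C9, CYP2C19 and CYP1A2.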

Cytochrome P450 2D6 = Cytochrome P450 2D6 (Homo sapiens, UniProt P10635); test: Inhibition of CYP2D6 (unknown origin); format: ADME; in short: as §1
Cytochrome P450 2C9 = Cytochrome P450 2C9 (Homo sapiens, UniProt P11712); test: Inhibition of CYP2C9 (unknown origin); format: ADME; in short: as §1
Cytochrome P450 2C19 = Cytochrome P450 2C19 (Homo sapiens, UniProt P33261); test: Inhibition of CYP2C19 (unknown origin); format: ADME; in short: as §1
Cytochrome P450 1A2 = biological target: T1, Cytochrome P450 1A2 (Homo sapiens, UniProt P05177); test: Inhibition of CYP1A2 (unknown origin); format: ADME; in short: as §1
T1 sequence (P05177 whole entry): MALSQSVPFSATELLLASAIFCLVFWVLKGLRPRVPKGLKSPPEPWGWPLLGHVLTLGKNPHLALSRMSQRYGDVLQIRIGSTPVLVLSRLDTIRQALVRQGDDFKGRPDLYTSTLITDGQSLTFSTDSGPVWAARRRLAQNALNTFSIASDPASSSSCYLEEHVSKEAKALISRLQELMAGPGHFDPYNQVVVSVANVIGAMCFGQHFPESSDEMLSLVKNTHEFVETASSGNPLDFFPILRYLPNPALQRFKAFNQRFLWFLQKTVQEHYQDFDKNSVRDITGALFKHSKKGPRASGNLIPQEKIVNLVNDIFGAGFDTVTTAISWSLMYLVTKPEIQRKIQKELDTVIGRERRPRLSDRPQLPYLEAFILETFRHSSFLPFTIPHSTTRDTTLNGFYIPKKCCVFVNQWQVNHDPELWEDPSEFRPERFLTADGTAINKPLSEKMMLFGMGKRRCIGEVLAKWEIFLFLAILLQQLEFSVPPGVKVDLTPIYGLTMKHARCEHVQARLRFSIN

[11] = Inhibition of Mycobacterium smegmatis recombinant DprE1 using farnesylphosphoryl-beta-D-ribofuranose as substrate assessed as conversion of amplex red to resorufin after 30 mins; set-up: species or system Mycolicibacterium smegmatis
In short: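 Msm DprE1 (thioredoxin-6His fusion of Msm Rv3790) at 75 nM, preincubated 30 min with 10 μM FAD. Buffer: 50 mM glycylglycine pH 8.5, 200 mM potassium glutamate, 0.002% Brij-35, 2% DMSO, 25 °C. Started with 300 μM farnesylphosphoryl-β-D-ribofuranose, 0.01 mg/mL HRP and 50 μM Amplex Red.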

[12] = Solubility of the compound in fed-state simulated intestinal fluid at pH 6.5; format: ADME
[13] = test system: Mycobacterium tuberculosis; test: Antimycobacterial activity against Mycobacterium tuberculosis H37Rv under hypoxic condition after 6 days by resazurin assay; format: functional
Adenosine receptor A1 = biological target: T2, Adenosine receptor A1 (Homo sapiens, UniProt P30542); test: Inhibition of adenosine A1 receptor (unknown origin)
T2 sequence (P30542 whole entry): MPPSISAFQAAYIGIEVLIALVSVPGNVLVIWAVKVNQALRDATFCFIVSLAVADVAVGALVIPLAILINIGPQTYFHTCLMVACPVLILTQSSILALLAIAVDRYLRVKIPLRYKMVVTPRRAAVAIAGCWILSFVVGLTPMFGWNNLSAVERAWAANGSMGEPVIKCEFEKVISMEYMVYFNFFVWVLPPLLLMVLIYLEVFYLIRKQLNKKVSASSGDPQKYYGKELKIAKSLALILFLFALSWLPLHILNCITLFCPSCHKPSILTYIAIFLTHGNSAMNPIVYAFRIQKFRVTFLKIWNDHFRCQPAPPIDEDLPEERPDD
In short: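 Secondary pharmacology panel of binding, enzyme and functional assays covering 24 molecular targets. Activity recorded as a defined Ki/IC50/EC50.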

[14] = test system: Mycobacterium tuberculosis; test: Antimycobacterial activity against Mycobacterium tuberculosis over expressing DprE1 after 5 days by standard microdilution method; format: functional; details: 120 h
Staphylococcus aureus = test: Antimicrobial activity against Staphylococcus aureus ARC517 at 100 uM; format: functional, organism-based
In short: (§2)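 Nonmycobacterial panel of Candida albicans, Gram-negative and Gram-positive pathogens.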

Streptococcus pneumoniae = test: Antimicrobial activity against Streptococcus pneumoniae ARC548 at 100 uM; format: functional, organism-based; in short: as §2
Haemophilus influenzae [15] = test: Antimicrobial activity against Haemophilus influenzae ARC446 at 100 uM; format: functional, organism-based; in short: as §2
Haemophilus influenzae [16] = test: Antimicrobial activity against Haemophilus influenzae ARC158 at 100 uM; format: functional, organism-based; in short: as §2
Escherichia coli [17] = test: Antimicrobial activity against Escherichia coli ARC523 at 100 uM; format: functional, organism-based; in short: as §2
Escherichia coli [18] = test: Antimicrobial activity against Escherichia coli ARC524 at 100 uM; format: functional, organism-based; in short: as §2
Pseudomonas aeruginosa [19] = test: Antimicrobial activity against Pseudomonas aeruginosa ARC545 at 100 uM; format: functional, organism-based; in short: as §2
Pseudomonas aeruginosa [20] = test: Antimicrobial activity against Pseudomonas aeruginosa ARC546 at 100 uM; format: functional, organism-based; in short: as §2
Klebsiella pneumoniae = test: Antimicrobial activity against Klebsiella pneumoniae ARC1865 at 100 uM; format: functional, organism-based; in short: as §2
[21] = test system: Mycolicibacterium smegmatis; test: Antimicrobial activity against Mycobacterium smegmatis ATCC 607 at 100 uM; format: functional, organism-based
[22] = test system: Mycolicibacterium smegmatis; test: Antimicrobial activity against Mycobacterium smegmatis mc2155 at 100 uM; format: functional, organism-based; details: str. MC2 155
Candida albicans = test: Antimicrobial activity against Candida albicans ARC527 at 100 uM; format: functional, organism-based; in short: as §2
[23] = Inhibition of Mycobacterium smegmatis DprE1 Y321H mutant using farnesylphosphoryl-beta-D-ribofuranose as substrate assessed as conversion of amplex red to resorufin after 30 mins; set-up: species or system Mycolicibacterium smegmatis
In short: (§3)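 Recombinant M. smegmatis DprE1 (thioredoxin-6His fusion), wild type or Y321H, 75 nM. Enzyme was preincubated 30 min in FAD assay mix: 50 mM glycylglycine pH 8.5, 200 mM potassium glutamate, 10 μM FAD, 0.002% Brij-35, 2% DMSO. Reaction was started with 300 μM farnesylphosphoryl-β-D-ribofuranose, 0.01 mg/mL HRP and 50 μM amplex red at 25 °C.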

[24] = test system: Mycolicibacterium smegmatis; test: Ratio of IC50 for Mycobacterium smegmatis DprE1 Y321H mutant to IC50 for Mycobacterium smegmatis recombinant wild type DprE1; in short: as §3

Sequence of Cytochrome P450 2D6 (P10635 whole entry): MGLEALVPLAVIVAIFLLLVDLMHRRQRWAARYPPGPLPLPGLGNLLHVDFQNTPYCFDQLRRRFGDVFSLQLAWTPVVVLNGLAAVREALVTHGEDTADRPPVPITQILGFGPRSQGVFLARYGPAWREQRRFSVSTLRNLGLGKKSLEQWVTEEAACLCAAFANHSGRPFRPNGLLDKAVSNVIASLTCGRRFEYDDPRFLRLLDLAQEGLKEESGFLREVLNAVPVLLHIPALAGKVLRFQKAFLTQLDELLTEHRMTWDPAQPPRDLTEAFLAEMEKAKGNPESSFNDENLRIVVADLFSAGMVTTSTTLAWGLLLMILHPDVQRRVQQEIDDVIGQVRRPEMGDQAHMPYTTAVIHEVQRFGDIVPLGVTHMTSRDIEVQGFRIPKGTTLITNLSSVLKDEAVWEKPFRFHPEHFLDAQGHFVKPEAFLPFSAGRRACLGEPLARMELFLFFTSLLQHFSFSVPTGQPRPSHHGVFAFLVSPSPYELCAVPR
Sequence of Cytochrome P450 2C9 (P11712 whole entry): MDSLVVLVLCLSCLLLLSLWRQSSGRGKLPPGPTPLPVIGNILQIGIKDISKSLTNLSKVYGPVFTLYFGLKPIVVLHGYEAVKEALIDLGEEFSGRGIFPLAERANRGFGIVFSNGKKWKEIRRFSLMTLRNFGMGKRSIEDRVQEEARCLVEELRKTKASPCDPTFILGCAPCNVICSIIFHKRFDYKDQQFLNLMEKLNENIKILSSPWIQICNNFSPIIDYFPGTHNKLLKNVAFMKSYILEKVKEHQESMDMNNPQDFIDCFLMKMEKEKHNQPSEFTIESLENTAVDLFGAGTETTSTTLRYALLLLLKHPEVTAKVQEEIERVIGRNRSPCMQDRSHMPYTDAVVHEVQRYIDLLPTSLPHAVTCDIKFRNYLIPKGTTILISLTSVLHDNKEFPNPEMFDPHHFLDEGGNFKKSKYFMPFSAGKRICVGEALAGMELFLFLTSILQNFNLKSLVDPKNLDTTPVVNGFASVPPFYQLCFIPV
Sequence of Cytochrome P450 3A4 (P08684 whole entry, canonical isoform): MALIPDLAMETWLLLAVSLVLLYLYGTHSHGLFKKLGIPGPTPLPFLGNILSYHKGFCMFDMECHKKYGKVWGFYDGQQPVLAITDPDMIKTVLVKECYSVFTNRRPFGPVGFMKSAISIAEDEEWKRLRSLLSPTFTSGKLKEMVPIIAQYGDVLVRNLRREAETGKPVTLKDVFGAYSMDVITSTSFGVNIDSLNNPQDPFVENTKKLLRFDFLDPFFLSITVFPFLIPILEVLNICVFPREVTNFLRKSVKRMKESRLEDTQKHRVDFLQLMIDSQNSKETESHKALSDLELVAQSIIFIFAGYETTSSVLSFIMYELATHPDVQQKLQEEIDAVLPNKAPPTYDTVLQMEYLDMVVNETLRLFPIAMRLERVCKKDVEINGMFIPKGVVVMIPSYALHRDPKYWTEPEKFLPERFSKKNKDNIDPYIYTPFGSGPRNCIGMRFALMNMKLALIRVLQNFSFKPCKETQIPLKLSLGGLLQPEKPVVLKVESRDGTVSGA
Sequence of Cytochrome P450 2C19 (P33261 whole entry): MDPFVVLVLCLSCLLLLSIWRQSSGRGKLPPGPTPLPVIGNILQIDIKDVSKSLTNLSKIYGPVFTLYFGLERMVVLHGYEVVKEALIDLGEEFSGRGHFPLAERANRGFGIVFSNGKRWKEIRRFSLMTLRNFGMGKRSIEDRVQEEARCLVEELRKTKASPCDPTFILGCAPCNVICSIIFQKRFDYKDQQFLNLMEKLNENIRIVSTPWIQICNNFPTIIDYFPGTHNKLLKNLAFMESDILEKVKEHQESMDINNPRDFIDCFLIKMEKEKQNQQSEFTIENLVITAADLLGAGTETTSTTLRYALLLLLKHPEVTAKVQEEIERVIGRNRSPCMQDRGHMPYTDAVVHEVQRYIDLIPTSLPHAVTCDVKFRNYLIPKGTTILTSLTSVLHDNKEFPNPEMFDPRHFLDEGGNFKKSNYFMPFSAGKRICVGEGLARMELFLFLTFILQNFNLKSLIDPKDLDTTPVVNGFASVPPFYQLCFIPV
Sequence of Voltage-gated inwardly rectifying potassium channel KCNH2 (Q12809 whole entry): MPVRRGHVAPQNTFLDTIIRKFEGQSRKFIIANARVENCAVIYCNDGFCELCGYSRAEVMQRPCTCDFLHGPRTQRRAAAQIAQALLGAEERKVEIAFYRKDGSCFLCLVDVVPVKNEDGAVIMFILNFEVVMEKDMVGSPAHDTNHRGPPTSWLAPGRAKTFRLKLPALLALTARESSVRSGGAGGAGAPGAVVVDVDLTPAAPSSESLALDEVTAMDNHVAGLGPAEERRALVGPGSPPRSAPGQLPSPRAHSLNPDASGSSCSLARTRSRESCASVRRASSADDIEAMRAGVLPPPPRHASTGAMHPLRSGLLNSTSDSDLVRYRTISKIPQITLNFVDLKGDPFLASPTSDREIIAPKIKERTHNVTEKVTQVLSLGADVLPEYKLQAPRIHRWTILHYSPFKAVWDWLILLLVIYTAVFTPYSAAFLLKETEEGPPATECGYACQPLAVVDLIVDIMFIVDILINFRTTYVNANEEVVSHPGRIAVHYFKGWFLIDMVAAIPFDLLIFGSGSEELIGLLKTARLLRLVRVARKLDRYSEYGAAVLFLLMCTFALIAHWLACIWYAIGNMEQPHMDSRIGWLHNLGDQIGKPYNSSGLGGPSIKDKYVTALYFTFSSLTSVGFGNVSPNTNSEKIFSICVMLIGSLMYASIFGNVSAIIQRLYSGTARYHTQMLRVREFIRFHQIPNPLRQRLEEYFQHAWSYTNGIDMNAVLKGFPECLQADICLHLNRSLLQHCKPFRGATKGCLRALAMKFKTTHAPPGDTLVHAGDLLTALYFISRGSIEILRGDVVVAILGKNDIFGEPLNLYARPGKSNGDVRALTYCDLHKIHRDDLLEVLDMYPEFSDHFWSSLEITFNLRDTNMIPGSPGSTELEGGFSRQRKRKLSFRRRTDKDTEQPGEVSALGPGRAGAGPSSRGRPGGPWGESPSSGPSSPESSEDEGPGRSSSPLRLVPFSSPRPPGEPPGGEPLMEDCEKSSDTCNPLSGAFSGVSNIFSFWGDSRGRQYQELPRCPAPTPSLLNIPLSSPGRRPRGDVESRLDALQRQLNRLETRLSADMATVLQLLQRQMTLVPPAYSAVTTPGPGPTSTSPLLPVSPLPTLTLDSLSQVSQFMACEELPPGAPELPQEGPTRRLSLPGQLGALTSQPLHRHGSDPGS

SMILES | MIC [1] [µM] | MCC at 72 h [2] [µM] | solubility at 24 h [3] [µM] | logD [4] | fraction unbound at 18 h, 20 µM [5] | microsomal CLint at 1 µM [6] [µL/min/mg] | hepatocyte CLint at 1 µM [7] [µL/min/1e6 cells] | Papp A→B [8] [×10⁻⁶ cm/s] | Papp B→A [9] [×10⁻⁶ cm/s] | IC50 [10] [µM] | INH (Cytochrome P450 3A4) [µM] | INH (Cytochrome P450 2D6) [µM] | INH (Cytochrome P450 2C9) [µM] | INH (Cytochrome P450 2C19) [µM] | INH (Cytochrome P450 1A2) [µM] | IC50 [11] [µM] | solubility [12] [µM] | IC50 (Adenosine receptor A1) [µM] | other results
Cc1onc(C(=O)N2[C@@H]3CC[C@H]2C[C@@H](Nc2cc(=O)n(C)c4nccnc24)C3)c1C | 6.2 (≈ 2.53 µg/mL) | > 50 | 132 (≈ 53.9 µg/mL) | 1.8 | 0.05 | 100 | 20 | 33 | 21 | > 33 | > 30 | > 30 | > 30 | > 30 | > 30 | 0.183 | 307 (≈ 125 µg/mL) | – | –
Cc1onc(C(=O)N2CCC(Nc3cc(=O)n(C)c4cc(F)c(F)cc34)CC2)c1C | 0.78 (≈ 0.325 µg/mL) | > 16 | 28 (≈ 11.7 µg/mL) | 2.3 | 0.05 | 49 | 17 | 22 | 21 | – | > 30 | > 30 | > 30 | > 30 | > 30 | 0.038 | 91 (≈ 37.9 µg/mL) | 8 | Activity [13]: inactive; MIC [14]: 100 µM (≈ 41.6 µg/mL); Activity (Staphylococcus aureus): inactive; Activity (Streptococcus pneumoniae): inactive; Activity (Haemophilus influenzae [15]): inactive; Activity (Haemophilus influenzae [16]): inactive; Activity (Escherichia coli [17]): inactive; Activity (Escherichia coli [18]): inactive; Activity (Pseudomonas aeruginosa [19]): inactive; Activity (Pseudomonas aeruginosa [20]): inactive; Activity (Klebsiella pneumoniae): inactive; Activity [21]: inactive; Activity [22]: inactive; Activity (Candida albicans): inactive; IC50 [23]: 7.02 µM; fold change (FC) [24]: 165
Cc1onc(C(=O)N2[C@@H]3CC[C@H]2C[C@@H](Nc2cc(=O)n(C)c4cc(F)c(F)cc24)C3)c1C | 0.12 (≈ 0.0531 µg/mL) | > 50 | 6 (≈ 2.65 µg/mL) | 2.8 | 0.03 | 107 | 56 | 23 | 13 | 16 | > 30 | > 30 | > 30 | > 30 | > 30 | 0.017 | – | 8 | –
